High-throughput results as filed in PubChem BioAssay.
An excerpt weighted towards active compounds, which were near 2.2% of everything screened.
NR2E3 ag-1 = NR2E3 agonists in two-hybrid cells, primary screen, cell-based, luminescence, CHO-S, Gal4-NCOR/VP16-NR2E3 | Photoreceptor-specific nuclear receptor (Homo sapiens), Q9Y5X4 | luciferase | inhibition of corepressor binding, % at 3.98 µM | 360,000 compounds, 0.35% hits | AID 602229, 2012;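 active = inhibition above the mean of all tested compounds plus 3 SD, cut at about 70% in these data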;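 also: 0% = DMSO with NR2E3 transfected cells and 100% = cells lacking NR2E3 construct; higher means lower luciferase signal from less NR2E3 corepressor binding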
Target sequence (Q9Y5X4 whole entry, looked up, the tested form may be a part): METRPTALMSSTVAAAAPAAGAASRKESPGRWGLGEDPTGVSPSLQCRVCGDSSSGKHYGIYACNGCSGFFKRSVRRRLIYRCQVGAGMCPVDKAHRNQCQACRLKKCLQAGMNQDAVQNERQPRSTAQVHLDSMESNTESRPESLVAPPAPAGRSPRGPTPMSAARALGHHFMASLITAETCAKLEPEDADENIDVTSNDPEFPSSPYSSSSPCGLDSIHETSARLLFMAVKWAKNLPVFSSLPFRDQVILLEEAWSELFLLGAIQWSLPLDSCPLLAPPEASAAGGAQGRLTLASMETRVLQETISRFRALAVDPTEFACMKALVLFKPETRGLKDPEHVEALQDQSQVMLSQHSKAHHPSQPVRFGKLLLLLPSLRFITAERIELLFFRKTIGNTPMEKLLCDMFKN
NR2E3 ag-2 = inhibitors of NR2E3-RetCOR corepressor binding, primary screen, NR2E3 agonist project, biochemical, TR-FRET, GST-NR2E3, biotin-RetCOR. Photoreceptor-specific nuclear receptor (Homo sapiens), Q9Y5X4. inhibition of corepressor binding, % at 4.78 µM. AID 2300, 2010. 320,000 compounds, 0.12% hits. 1536-well;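 active = percent inhibition above the cutoff of mean plus 3 SD of all tested compounds, set per screening campaign, cut at about 20% in these data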;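 also: 0% = DMSO wells and 100% = biotin wells as full block of FRET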
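Assay system: NR2E3–RetCOR corepressor complex. Quantity: 1.35 nM GST-NR2E3. Buffer or medium: pH 7.5 Tris-based buffer. Reagent: biotinylated RetCOR corepressor at 7 nM final. Schedule: 5 h at 4 °C. Detection: TR-FRET, emission read at 617 and 671 nm. Replicates: one well per compound, singlicate testing.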
HIV Env fusion = inhibitors of HIV-1 Env-driven cell-cell fusion, primary screen, HeLa-JRFL effector, CEM21 target cells, luciferase; inhibition, % at 12.3 µM; 360,000 compounds, 1.1% hits;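 active = mean replicate inhibition score of at least 50 and every replicate individually at or above 50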;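 also: 0% = plate neutral controls and 100% = maraviroc near 300 nM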
GalR3 antag = GalR3 antagonists in HEK293 cells, primary screen, cell-based, fluorescence readout; inhibition, % at 3 µM; 360,000 compounds, 0.44% hits; HEK293 GalR3-CNG cAMP membrane potential fluorescence; galR3 body fused to GalR1 C-terminus; Galanin receptor type 3 (Homo sapiens), O60755;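 active = inhibition above the screen-wide average plus 3 SD, cut at about 13% in these data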;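 also: forskolin and galanin both at EC90 stimulate the cells; cAMP rise reported by CNG channel membrane potential dye signal; 0% = forskolin plus galanin with DMSO and 100% = forskolin alone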
GAA850 FXN act = FXN promoter activators, primary screen, cell-based, luciferase luminescence, HEK293 lucGAA850; HEK293 lucGAA850 FXN promoter luciferase reporter, 24 h; percent of 10 µM SAHA response; activation, % at 6 µM; 360,000 compounds, 0.56% hits;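 active = activation above the average of all compounds screened plus 3 SD, cutoff fixed separately per campaign, cut at about 7.5% in these data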;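 also: 0% = DMSO wells and 100% = 10 µM SAHA wells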
V-ATPase pHluor = regulators of yeast V-ATPase proton pumping, primary screen, pHLuorin cytosolic pH fluorescence | S. cerevisiae | response, % at 10 µM | 350,000 compounds, 0.37% hits | AID 504577, 2011; in the data active = response mostly above about 7.3%, no sharp cut-off; inactive = mostly below about 5.4%; also: actives read high
The depositor's hits bear a star; / = not tested or not shown; [ ] = dose if it differs, or a comment.

SMILES	NR2E3 ag-1	NR2E3 ag-2	HIV Env fusion	GalR3 antag	GAA850 FXN act	V-ATPase pHluor
CC1CCN(S(=O)(=O)c2ccc([N+](=O)[O-])cc2)CC1	-22	-3	14	-9	-1	-3
O=C(c1ccccn1)C1CCCN(Cc2cn[nH]c2-c2cc3ccccc3o2)C1 (stereo not drawn)	-13	2	-24	-2	2	16*
O=C(C[C@H]1C[C@H]2c3cc(NC(=O)Nc4ccc(F)cc4)ccc3O[C@H]2[C@@H](CO)O1)NC1CCCCC1	/	/	7[16.7 µM]	/	/	/
O=S(=O)(c1ccc(F)c(F)c1)N1CCN(CCc2ccccc2)CC1	4	2	14	-7	0	9.6*
CCC(C)(C)n1nnnc1C(c1ccc2ncccc2c1)N1CCCCCC1 (stereo not drawn)	-6	-1	29*	-1	1	3
COc1cccc(N2CCN(c3ncnc4c3[nH]c3ccccc34)CC2C)c1 (stereo not drawn)	/	-3	/	-5	/	/
CC(C)NC(=O)N(C)C[C@@H]1Oc2ccc(NS(=O)(=O)c3cn(C)cn3)cc2CC(=O)N([C@H](C)CO)C[C@H]1C	/	/	-2[16.7 µM]	/	/	/
COc1ccc(S(=O)(=O)Nc2ccc3c(c2)C(=O)N([C@H](C)CO)C[C@H](C)[C@@H](CN(C)CC2CC2)OCCCC[C@@H](C)O3)cc1	/	/	0[16.7 µM]	/	/	/
Cc1nc2ccc(NC(=O)c3ccc(Cl)c(S(=O)(=O)N(C)c4ccccc4)c3)cc2s1	2	2	74*	-2	-3	-8
C[C@@H]1CN([C@@H](C)CO)C(=O)c2cc(NC(=O)c3ccccc3)ccc2O[C@@H](C)CCCCO[C@H]1CN(C)Cc1ccc(C(=O)O)cc1	/	/	62*[16.7 µM]	/	/	/
CN(C(=O)CSc1nc(O)cc(=O)n1-c1ccccc1F)c1ccccc1	-34	6	65*	-1	1	-1
O=C(N[C@H]1CC[C@@H](CCNS(=O)(=O)c2ccc(F)cc2)O[C@H]1CO)c1cnccn1	/	/	-1[16.7 µM]	/	/	/
CCCCc1nc2cc(C(=O)N(C)CCc3cn[nH]c3)ccc2o1	-28	-5	-15	-8	2	15*
COc1ccc2nc(NC(=O)c3ccccc3C(=O)O)sc2c1	-11	0	-7	-8	1	-1
COc1ccc(NC(=O)Nc2ccc3c(c2)C(=O)N([C@@H](C)CO)C[C@H](C)[C@@H](CN(C)C(=O)Nc2ccc4c(c2)OCO4)OCCCC[C@H](C)O3)cc1	/	/	-8[16.7 µM]	/	/	/
CCOC(=O)N1CCN(C(=O)c2oc3ccc(S(=O)(=O)N4CC(C)CC(C)C4)cc3c2C)CC1 (stereo not drawn)	18	0	62*	0	0	-5
COc1ccc(NC(=O)c2ccccc2)cc1NS(=O)(=O)c1ccc(F)cc1	-22	3	-13	-4	1	1
COCCn1nnnc1CN(Cc1cccnc1)Cc1cc2cc(OC)ccc2[nH]c1=O	-12	/	/	3	2	-2
C[C@H]1CN([C@@H](C)CO)C(=O)c2cccc(NC(=O)NC3CCCCC3)c2O[C@H]1CN(C)Cc1ccncc1	/	/	-21[16.7 µM]	/	/	/
CN1CCN(C(=O)C[C@H]2C[C@@H]3c4cc(NS(C)(=O)=O)ccc4O[C@@H]3[C@H](CO)O2)CC1	/	/	64*[16.7 µM]	/	/	/
CO[C@@H]1CN(C)C(=O)c2cc(NS(=O)(=O)c3cn(C)cn3)ccc2OC[C@@H](C)N(Cc2ccc(C(F)(F)F)cc2)C[C@H]1C	/	/	88*[16.7 µM]	/	/	/
CCC(=O)N1C[C@@H](C)[C@H](OC)CN(C)C(=O)c2ccc(NC(=O)Nc3ccc(Cl)cc3)cc2OC[C@@H]1C	/	/	-20[16.7 µM]	/	/	/
OC[C@H]1O[C@@H](n2cnc3c(Nc4ccccc4)ncnc32)[C@H](O)[C@@H]1O	-14	5	-5	2	6	1
CCOC(=O)c1c(CSC(=N)N)n(C)c2cc(Br)c(OC(C)=O)cc12	-11	-2	-11	-6	6	5
Cn1c(=O)oc2cc(S(=O)(=O)N3CCCC3)ccc21	-34	4	62*	/	-1	-3
SMILES	NR2E3 ag-1	NR2E3 ag-2	HIV Env fusion	GalR3 antag	GAA850 FXN act	V-ATPase pHluor
CCCCCc1ccc(OCCCC[n+]2ccc(C)cc2)c(CCCCC)c1	-15	-3	55*	6	0	2
CCC(=O)N1CCN(c2ccc(-n3c(=O)ccc4cnc5ccc(-c6cnc7ccccc7c6)cc5c43)cc2C(F)(F)F)CC1	/	/	59*	5	/	/
Cn1c(=O)n(-c2cccc(Cl)c2)c(=O)c2c3c(sc21)COC(C)(C)C3	-9	0	114*	-8	5	-3
COc1ccc(S(=O)(=O)N2CCN(CCO)CC2)cc1-c1nnc2c3ccccc3c(C)nn12	-25	1	-9	11	2	2
COC(=O)c1ccc(Oc2nc(Nc3ccc(C)c(C)c3)nc(N(C)C)n2)cc1	12	4	65*	-4	-3	-2
O=C(C[C@H]1C[C@H]2c3cc(NC(=O)Nc4ccccc4F)ccc3O[C@H]2[C@H](CO)O1)NCc1ccncc1	/	/	-1[16.7 µM]	/	/	/
COc1ccc(CCNc2ccc(C(CC(N)=O)NC(=O)Cc3ccc(Br)cc3)cc2[N+](=O)[O-])cc1 (stereo not drawn)	11	3	74*	-6	0	4
Cc1cc(C)n(-c2nc3ccccc3nc2N2CCN(S(=O)(=O)c3ccc4ccccc4c3)CC2)n1	-29	-5	56*	-1	-3	4
CSc1sc(-c2ccnc(SCC(=O)C(C)(C)C)n2)c2c1C(=O)CC(C)(C)C2	-3	-5	65*	-5	4	1
CO[C@H]1CN(C)C(=O)c2cc(NC(=O)c3ccc(F)cc3)ccc2OC[C@H](C)N(C(=O)CN(C)C)C[C@@H]1C	/	/	62*[16.7 µM]	/	/	/
COC(=O)c1ccc(-c2ccc(OC)c([C@H]3[C@H]4C=CC[C@@H](C)[C@@H]4C(=O)N3Cc3ccccc3)c2)cc1	-33	-2	64*	-4	0	0
CCNC(=O)C[C@@H]1CC[C@@H]2[C@H](COC[C@@H](O)CN2C(=O)c2ccccn2)O1	/	/	65*[16.7 µM]	/	/	/
O=C(C[C@@H]1C=C[C@@H](NC(=O)c2ccccc2)[C@H](CO)O1)NCc1ccc(Oc2ccccc2)cc1	/	/	57*[16.7 µM]	/	/	/
CCc1ccc2[nH]c(=O)c(C(c3nnnn3Cc3ccc(OC)cc3)N3CCOCC3)cc2c1 (stereo not drawn)	9	2	78*	-5	3	-2
N#Cc1c(F)cccc1N1CCC(C#N)CC1	-3	1	64*	4	2	-6
O=C(Nc1ccccc1F)C1CCCC1	-6	-1	6	-5	1	0
C[C@@H]1CN([C@H](C)CO)C(=O)c2cc(NC(=O)Cc3ccccc3)ccc2O[C@@H](C)CCCCO[C@@H]1CN(C)C(=O)c1ccncc1	/	/	19[16.7 µM]	/	/	/
COC(=O)C(CC(C)C)N(Cc1cc(OC)cc(OC)c1)S(=O)(=O)c1ccccc1Br (stereo not drawn)	-34	/	59*	-7	2	3
O=C(N[C@@H]1CC[C@@H](CCNC(=O)C2CC2)O[C@@H]1CO)c1ccncc1	/	/	1[16.7 µM]	/	/	/
